Active and inactive are the calls of the source. The calls are words filed in the database; no cut-off is given here.
Tests used:
[1] = biological target: T1, Androgen receptor (Homo sapiens) (UniProt P10275); test: Antagonist activity at androgen receptor in human PC3 cells assessed as increase in Maspin promoter activity at 2.5 uM by luciferase reporter gene assay; format: functional, cell-based; conditions: PC-3
T1 sequence (whole entry): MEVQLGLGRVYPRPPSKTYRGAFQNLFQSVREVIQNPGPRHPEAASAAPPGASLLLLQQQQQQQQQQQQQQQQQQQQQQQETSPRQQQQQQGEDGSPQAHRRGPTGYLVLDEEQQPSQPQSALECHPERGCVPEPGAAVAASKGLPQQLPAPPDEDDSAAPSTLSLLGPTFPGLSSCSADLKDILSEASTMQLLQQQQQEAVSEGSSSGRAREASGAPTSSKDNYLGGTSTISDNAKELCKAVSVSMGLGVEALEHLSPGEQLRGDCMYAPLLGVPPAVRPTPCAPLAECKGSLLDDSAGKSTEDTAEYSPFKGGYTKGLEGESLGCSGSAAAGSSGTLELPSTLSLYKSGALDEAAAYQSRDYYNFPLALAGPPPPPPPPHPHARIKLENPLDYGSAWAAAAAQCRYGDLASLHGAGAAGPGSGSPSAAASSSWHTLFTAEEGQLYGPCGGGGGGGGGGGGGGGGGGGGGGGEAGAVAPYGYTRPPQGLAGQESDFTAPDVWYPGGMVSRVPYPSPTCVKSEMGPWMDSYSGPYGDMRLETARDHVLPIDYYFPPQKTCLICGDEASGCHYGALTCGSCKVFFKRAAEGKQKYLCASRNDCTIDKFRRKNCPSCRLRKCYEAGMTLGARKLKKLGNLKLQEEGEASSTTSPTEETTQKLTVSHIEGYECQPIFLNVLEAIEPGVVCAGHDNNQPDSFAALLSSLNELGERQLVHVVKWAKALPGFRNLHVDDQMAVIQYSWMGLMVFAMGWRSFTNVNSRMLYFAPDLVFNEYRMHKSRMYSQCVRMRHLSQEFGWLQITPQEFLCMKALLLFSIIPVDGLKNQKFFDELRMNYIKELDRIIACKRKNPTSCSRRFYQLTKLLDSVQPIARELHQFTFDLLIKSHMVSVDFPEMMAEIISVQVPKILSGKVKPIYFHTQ
Procedure, shortened: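 PC-3 cells were transfected with maspin-luc, with or without cotransfected AR. Cells were exposed to DMSO vehicle or compound at 2.5 and 5 μM. Luciferase activity was measured in triplicate.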

[2] = test system: LNCaP; test: Induction of apoptosis in human LNCAP cells assessed as caspase-3 activation incubated for 24 hrs by Western blotting; format: functional, cell-based
Procedure, shortened: (§1)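 LNCaP cells in complete medium were exposed to DMSO or compound at 1, 2.5 and 5 μM for 24 h. Western blot measured AR, maspin, caspase-3 activation and PARP cleavage, with β-actin as loading control.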

[3] = biological target: T1, Androgen receptor (Homo sapiens); test: Antagonist activity at androgen receptor in human LNCaP cells assessed as increase in Maspin promoter activity by luciferase reporter gene assay; format: functional, cell-based
Procedure, shortened: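 LNCaP cells carrying a maspin promoter-luciferase reporter were treated with compound and read by luciferase activity, in triplicate.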

[4] = test system: LNCaP (Homo sapiens); test: Effect on androgen receptor gene expression in human LNCaP cells at 1 or 2.5 uM incubated for 24 hrs by RT-PCR
[5] = test system: CWR22R; test: Cytotoxicity against human 22Rv1 cells incubated for 72 hrs by MTT assay; format: functional, cell-based; conditions: 22Rv1, 72 h
Procedure, shortened: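 MTT assay run across a panel of prostate cancer cell lines.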

[6] = biological target: T2, Progesterone receptor (Homo sapiens) (UniProt P06401); test: Agonist activity at progesterone receptor in human PC3 cells assessed as stimulation of receptor transactivation at 1 uM by luciferase reporter gene assay; format: functional, cell-based; conditions: PC-3
T2 sequence (whole entry): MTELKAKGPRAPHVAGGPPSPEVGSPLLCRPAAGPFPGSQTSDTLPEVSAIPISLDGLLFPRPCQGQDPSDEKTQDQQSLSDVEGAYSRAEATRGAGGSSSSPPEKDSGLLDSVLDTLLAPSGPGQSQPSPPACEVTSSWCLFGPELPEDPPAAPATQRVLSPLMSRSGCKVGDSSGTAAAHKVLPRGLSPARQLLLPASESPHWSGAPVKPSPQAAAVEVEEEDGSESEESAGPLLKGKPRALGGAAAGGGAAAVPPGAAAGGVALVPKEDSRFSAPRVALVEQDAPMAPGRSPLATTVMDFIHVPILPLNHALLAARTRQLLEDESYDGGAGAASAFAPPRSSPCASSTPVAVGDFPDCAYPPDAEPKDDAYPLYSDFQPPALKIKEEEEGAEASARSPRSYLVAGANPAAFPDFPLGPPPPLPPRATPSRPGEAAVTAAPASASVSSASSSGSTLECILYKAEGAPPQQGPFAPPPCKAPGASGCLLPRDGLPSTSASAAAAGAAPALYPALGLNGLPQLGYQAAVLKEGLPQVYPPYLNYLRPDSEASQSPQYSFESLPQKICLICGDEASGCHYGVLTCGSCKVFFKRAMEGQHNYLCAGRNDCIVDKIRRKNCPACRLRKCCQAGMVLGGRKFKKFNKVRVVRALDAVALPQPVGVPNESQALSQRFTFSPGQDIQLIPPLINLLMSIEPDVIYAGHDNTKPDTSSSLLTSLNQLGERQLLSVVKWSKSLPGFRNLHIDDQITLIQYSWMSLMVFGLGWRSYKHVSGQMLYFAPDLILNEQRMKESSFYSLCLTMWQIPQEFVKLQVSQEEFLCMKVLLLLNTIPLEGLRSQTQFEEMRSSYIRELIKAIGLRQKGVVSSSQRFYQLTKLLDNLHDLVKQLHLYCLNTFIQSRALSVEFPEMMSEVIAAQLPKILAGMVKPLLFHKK
Procedure, shortened: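 PC-3 cells lack detectable PR, so they were cotransfected with a PR expression plasmid and the MMTV-luc reporter. Compound tested at 1 μM, alone or against transactivation induced by 10 nM R5020. Read-out was luciferase reporter activity.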

[7] = biological target: T1, Androgen receptor (Homo sapiens); test: Agonist activity at androgen receptor expressed in human PC3 cells assessed as stimulation of receptor transactivation at 0.1 to 1 uM by luciferase reporter gene assay; format: functional, cell-based; conditions: PC-3
Procedure, shortened: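 Full-length wild-type or mutant AR plasmid transiently transfected into PC-3 cells with MMTV-luc and Renilla luciferase reporters. Cells treated with DMSO vehicle or compound at 0.1 and 1 μM, alone or with 0.1 nM DHT. Luciferase read as relative luciferase units. Run in triplicate.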

[8] = test system: LNCaP; test: Reduction in androgen receptor protein expression in human LNCAP cells incubated for 24 hrs by Western blotting; format: functional, cell-based; procedure, shortened: as §1

Activity [1]: Active
Activity [3]: Dose-dependent effect
Activity [6]: inactive
Activity [7]: inactive
SMILES: Cc1coc2c1C(=O)C(=O)c1c-2ccc2c1CCCC2(C)C [TANSHINONE IIA]
Activity [2]: Dose-dependent effect
Activity [4]: inactive
IC50 [5]: 6.7 µM
Activity [8]: Dose-dependent effect

— ChEMBL document CHEMBL2163220 (J Med Chem, 2012)
